Mac1 fbg enh: increases human CD11b/CD18 adhesion to fibrinogen; K562 CD11b/CD18 adhesion to fibrinogen, ATPlite luminescence; activation, % at 10 µM; P05107+P11215; 93,000 tested, 0.07% active;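 active = 10 µM primary screen giving 50% or more activity, confirmed by 40% or more on retest at that dose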
Target sequence (P05107 whole entry, looked up, other chains not shown): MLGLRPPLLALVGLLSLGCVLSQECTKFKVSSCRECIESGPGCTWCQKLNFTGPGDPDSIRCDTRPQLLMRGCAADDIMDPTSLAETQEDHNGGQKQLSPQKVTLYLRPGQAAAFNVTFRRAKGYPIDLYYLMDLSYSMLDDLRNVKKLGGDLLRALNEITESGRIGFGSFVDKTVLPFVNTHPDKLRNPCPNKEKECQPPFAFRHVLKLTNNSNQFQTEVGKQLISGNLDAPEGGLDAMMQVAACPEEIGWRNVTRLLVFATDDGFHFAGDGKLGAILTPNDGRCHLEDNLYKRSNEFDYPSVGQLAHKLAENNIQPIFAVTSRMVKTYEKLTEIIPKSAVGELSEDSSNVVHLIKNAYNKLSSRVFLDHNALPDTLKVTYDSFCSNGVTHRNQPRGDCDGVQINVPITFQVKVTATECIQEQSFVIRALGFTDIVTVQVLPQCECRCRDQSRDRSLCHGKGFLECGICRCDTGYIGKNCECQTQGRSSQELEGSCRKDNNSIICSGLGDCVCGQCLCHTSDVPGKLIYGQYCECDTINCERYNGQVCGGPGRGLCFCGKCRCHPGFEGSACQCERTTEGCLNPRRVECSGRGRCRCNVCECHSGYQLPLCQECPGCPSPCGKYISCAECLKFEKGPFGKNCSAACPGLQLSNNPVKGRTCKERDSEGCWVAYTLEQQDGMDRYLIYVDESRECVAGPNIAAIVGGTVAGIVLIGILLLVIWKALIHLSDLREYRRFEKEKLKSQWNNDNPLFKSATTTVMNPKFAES
Ecoli tolC: growth inhibitors of E. coli BW25113 tolC mutant | OD615 | growth inhibition, % at 10 µM (by protocol) | 65,000 tested, 2.2% active | AID 573;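 active = growth inhibition at or above a cutoff equal to the mean over every tested compound plus 3 SD, cut at about 60% in these data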;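 note: growth measured after 20 h incubation at 37 °C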
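signal = optical density read at 615 nm | test system = E. coli ΔtolC::kan strain BW25113 | timing = 20 h compound exposure of bacteria at 37 °C | buffer or medium = LB medium plus 50 µg/mL kanamycin | compound dosing = 10 µM final, single dose | evaluation = % inhibition of E. coli growth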
Phagocyt inh: inhibitors of macrophage phagocytosis | J774A.1 macrophage IgG-bead phagocytosis, imaging | inhibition, % at 5 µM | 110,000 tested, 0.07% active | AID 1029;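 active = inhibition above the mean of the plate negative controls plus 5 SD, cut at about 13% in these data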;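 note: phagocytic index as fraction of beads internalized from green versus red external bead signal; plate controls were DMSO negative control for no effect and cytochalasin-D positive control for full effect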
Ecoli WT expand: blocks growth of wild type E. coli BW25113 | 98,000 tested, 0.15% active | growth inhibition, % at 100 µM | AID 710 | OD600 absorbance;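 active = growth inhibition above about 50% at one test dose, limit read from the data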;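 note: growth measured after 20 h incubation at 37 °C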
Mac1 fbg inh: CD11b/CD18-fibrinogen binding inhibition. K562 CD11b/CD18 adhesion to fibrinogen, ATPlite luminescence; Mn2+ added to activate the integrin. inhibition, % at 10 µM. 93,000 tested, 0.54% active. AID 1497;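 active = primary inhibition of 50% or more at 10 µM, then 40% or more on retest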
An asterisk follows results filed as active; . = not tested or not shown. This is one part of a sample in which hits are shown more often than they occur.

SMILES	Mac1 fbg enh	Ecoli tolC	Phagocyt inh	Ecoli WT expand	Mac1 fbg inh
CC(C)Cn1c(=O)c(C(=O)Nc2ccccc2S(N)(=O)=O)c(O)c2ccccc21	.	100.0*	-1.4	-3.0	.
CC(=O)c1ccc(NC(=O)C(C)OC(=O)c2ccc(NS(=O)(=O)c3ccc(F)c(F)c3)cc2)cc1 (centres undefined)	.	.	-6.1	.	.
C/C(CCc1oc2ccccc2c1-c1ccc(C)o1)=N/O	-6.5	97.5*	-0.1	8.0	6.8
CCn1c(SCC(=O)N/N=C/c2c[nH]c3ccccc23)nnc1-c1ccc(Cl)cc1	.	.	-1.6	.	.
Brc1ccccc1-c1nnc(COc2cccc3cccnc23)o1	-2.5	.	0.5	1.0	9.5
O=C(COC(=O)C1(c2cccc(F)c2)CCCC1)NCc1ccc2c(c1)OCO2	6.8	.	.	.	8.6
CCOC(=O)N1CCC(c2cc(=O)n3[nH]c(-c4ccccc4)cc3n2)CC1	0.3	12.5	0.9	-7.0	-2.4
COc1ccc2nc(SCC(=O)N(C)C3CCCCC3)c(C#N)cc2c1	10.3	63.2*	-0.7	-9.0	-25.8
O=C1c2ccccc2C(=O)N1CCCCN(C(=O)c1cc([N+](=O)[O-])ccc1Cl)c1ccc(Cl)cc1	0.2	.	-4.8	.	5.2
CCn1c(SCC(=O)Nc2nc(-c3ccc(C)cc3)cs2)nnc1-c1ccccc1	4.4	.	-0.6	4.0	5.4
CCOC(=O)c1c(C)c(C(=O)Nc2cc(OC)ccc2OC)c(C)n1CC	-3.5	68.0*	1.8	5.0	7.2
OCCN(CCO)c1nc(N2CCCCC2)c2nc(N(CCO)CCO)nc(N3CCCCC3)c2n1	.	100.0*	.	.	.
CCCCn1nnc(NC(=S)NC(=O)c2cccs2)n1	3.8	.	-9.1	.	-16.5
Clc1ccc(Cl)c(OCCCCNCc2ccccc2)c1	.	.	0.7	.	.
Cc1cccc(-c2nc(CSCC(=O)N3CCN(Cc4ccc5c(c4)OCO5)CC3)c(C)o2)c1	-5.1	60.2	-0.9	-10.0	81.1*
O=C(c1ccc(COc2ccc3c(c2)CCC3)o1)N1CCN(c2ccccc2)CC1	.	67.3*	.	.	.
CCn1cc(C(=O)O)c(=O)c2cnc(N3CCNCC3)nc21	.	6.6	.	.	.
N#CCn1nnc(-c2ccc3c(c2)OCO3)n1	-4.9	-4.1	1.0	2.0	5.5
O=C(CNC(=O)C(c1ccccc1)c1ccccc1)OCC(=O)c1cccs1	.	.	-9.6	.	.
Clc1ccccc1OCc1nnc(-c2ccccc2Br)o1	-0.9	72.5*	0.4	-2.0	6.2
COCCNC(=O)CSC1=N/C(=C/c2ccc(Cl)c(Cl)c2)C(=O)N1c1ccccc1F	8.2	.	.	.	16.5
CCOC(=O)c1cc2sccc2n1CC(=O)N1CCCc2ccccc21	-1.1	100.0*	-2.0	-3.0	-0.9
O=C(COc1ccc(Br)cc1Br)NC(=S)N1CCCc2ccccc21	-6.2	.	0.0	0.0	60.2*
CC(C)Oc1ccc(Cc2cnc(N)nc2N)cc1	-2.5	.	1.3	71.0*	-2.7
Cc1occc(=O)c1OC(=O)Nc1ccc(Cl)c(Cl)c1	.	.	-1.9	.	.
SMILES	Mac1 fbg enh	Ecoli tolC	Phagocyt inh	Ecoli WT expand	Mac1 fbg inh
CCCCN(CCCC)C(=S)NC(=O)c1ccccc1Cl	.	.	-2.5	.	.
C=CCNc1ncnc2c1[nH]c1ccc(Cl)cc12	-4.8	.	-1.6	73.0*	86.9*
COc1cc2c(cc1NC(=O)c1cc(-c3ccccn3)nc3ccccc13)oc1ccccc12	.	.	-2.9	.	.
O=C(CSc1nnc(Cn2nnc3ccccc32)o1)N(Cc1ccc(F)cc1)c1ccccc1	-11.1	43.9	-1.7	-22.0	102.1*
Cc1noc(C)c1COc1ccc(C(=O)OCC(=O)NC23CC4CC(CC(C4)C2)C3)cc1	0.7	.	-1.6	0.0	55.9*
COc1ccc(CC(=O)N2CCN(c3ccccn3)CC2)cc1OC	-2.1	-6.3	-1.2	-1.0	-5.7
Cc1ccc(CNc2ncnc3c2cnn3-c2ccccc2)cc1	.	-33.3	.	-4.0	.
N#Cc1c(C(F)(F)F)cc(-c2cccc(Cl)c2)[nH]c1=O	-11.9	.	-0.2	20.0	105.6*
CCCCOC(=O)CSc1nnc(-c2cc(OC)c(OC)c(OC)c2)o1	1.5	16.6	-2.2	4.0	0.4
O=C(COc1cccc2ccccc12)N1CCN(c2ccccc2)CC1	2.6	66.3*	-0.3	-17.0	-21.0
CCOC(=O)N1CCC(c2cc(=O)n3[nH]c(C)c(-c4ccc(F)cc4)c3n2)CC1	-2.6	98.7*	-0.3	6.0	-10.1
O=C(CC(=O)c1ccccc1O)c1cccc(F)c1	-2.7	89.5*	-1.4	12.0	-0.1
c1ccc(-c2nc(NCc3ccco3)c3ccccc3n2)nc1	5.6	83.3*	0.6	20.0	-13.5
Cc1ccc(C)c(N2CCN(c3cnn(-c4nc5ccccc5s4)c(=O)c3Cl)CC2)c1	28.5	.	.	.	16.2
Oc1ccccc1-c1nc(NCc2ccco2)c2ccccc2n1	0.2	13.1	-2.6	2.0	-4.2
Fc1ccc(NC(=S)Nc2cccc(Cl)c2)cc1	.	.	-0.9	.	.
c1ccc(-c2oc3ncnc(NCCCn4ccnc4)c3c2-c2ccccc2)cc1	-3.1	97.5*	-1.4	2.0	9.4
O=C(Nc1scc(-c2cccs2)c1C(=O)O)c1cccs1	-1.5	75.1*	-1.1	-3.0	-7.4
C=CCn1cnc2c(c1=O)c1nc3ccccc3nc1n2/N=C/c1cccc(OC)c1OC	93.2	21.0	1.1	.	-9.8
CC(C)c1ccc(OCc2nc(-c3ccccn3)no2)c(Br)c1	-3.8	96.2*	-0.7	1.0	12.5
COC(=O)/C(=C(/F)Sc1cc(C)c(O)c(C)c1)C(F)(F)F	-7.4	.	0.8	-2.0	54.8*
Cc1cc(C)c2c(N)c3ccccc3nc2n1	19.7	.	-4.5	52.0*	-6.3
O=C(O)CCC(=O)NNc1ccccc1[N+](=O)[O-]	.	.	1.2	.	.
CCSc1nnc(NC(=O)[C@@H](NC(=O)c2ccc(C(C)(C)C)cc2)C(C)C)s1	.	.	3.1	.	.
CCC(c1nnnn1C1CCCCC1)N(Cc1ccco1)Cc1cc2ccc(OC)cc2[nH]c1=O (centres undefined)	-0.8	67.9*	-0.7	-8.0	23.2
SMILES	Mac1 fbg enh	Ecoli tolC	Phagocyt inh	Ecoli WT expand	Mac1 fbg inh
CN(C)c1nc(-c2ccccc2)cc(C(F)(F)F)c1C#N	7.7	.	-4.1	-7.0	3.3
O=C(c1ccc(COc2ccccc2Cl)o1)N1CCN(c2ccccc2)CC1	3.2	83.7*	-0.6	-26.0	-0.2
CCOCCCNc1ncnc2c1[nH]c1ccccc12	-5.6	45.9	0.5	22.0	37.8
CCOC(=O)c1cnc(-n2nc(C)cc2C)nc1NC(C)c1ccccc1 (centres undefined)	.	100.0*	.	-6.0	.
CCCCN(CCCC)C(=O)CSc1nnc(-c2cc(OC)c(OC)c(OC)c2)o1	2.5	70.8*	0.3	-4.0	-24.0
CCOC(=O)c1c(C)[nH]c(C)c1C(=O)COC(=O)/C=C/c1ccc(Cl)cc1	-4.2	.	.	.	25.2
CC1=C(C(=O)OCC(C)C)C(c2ccccc2Cl)NC(=O)N1C (centres undefined)	-2.4	11.9	-0.1	5.0	29.1
Cc1cccc(NC(=O)C2=C(O)c3ccccc3N(C)S2(=O)=O)c1	-1.2	.	-0.1	-1.0	-0.9
